The source made the active and inactive calls.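 The calls were made as follows: active = growth inhibition above 25% in both replicates, a cutoff set 3 SD above the mean; inconclusive = above 25% in only one replicate; inactive = the rest.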

A short description of the test: S. cerevisiae growth inhibition in permissive medium (OD615), pilot counter-assay for S. cerevisiae lifespan shortening project, permissive growth control (AID 705). Conditions: OD615, 24 h, at 10 µM, stronger effect = higher value. Put shortly:
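System: S. cerevisiae with engineered DeaD lifespan system. Medium: SC raffinose/galactose permissive medium. Doses: single compound dose of 10 µM, 0.25% DMSO final. Schedule: 24 h exposure, 30 °C. Measured by: OD615 turbidity read. Read-out: growth inhibition.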
With `COc1ccc(C2=[N+]([O-])C(C)(C)N(O)C2(C)C)cc1`, the growth inhibition was -8.58% (inactive).

As to `Cc1onc(-c2ccccc2Cl)c1C(=O)N1CCN(c2cccc(Cl)c2)CC1`, the growth inhibition is -18.9% (inactive).

For `O=c1[nH]c(SCc2ccccc2Cl)nc2c1CCC2`, the growth inhibition was -4.46% (inactive).

With `CC(=O)NCCOC(=O)Nc1ccncc1`, the growth inhibition was 4.58% (inactive).

As to `Cc1cccc(NC(=O)CS(=O)(=O)c2cn(C)c3ccccc23)c1C`, the growth inhibition is -8.09% (inactive).

For the molecule `O=C(Nc1ccc(Cl)cc1)N(Cc1cccs1)Cc1cccs1`, the growth inhibition was -13.9% (inactive).

`COc1ccc(OC(C)C(=O)Nc2cccc(OC)c2)cc1` (stereo not given): the growth inhibition was -4.58% (inactive).

Consider `COc1cc2c(C(=O)N3CCN(Cc4ccc5c(c4)OCO5)CC3)cn(C)c(=O)c2cc1OC`, for which the growth inhibition was -8.34% (inactive).

On to `COc1ccc(S(=O)(=O)N(CCc2ccccc2)CC(=O)N2CCOCC2)cc1`, for which the growth inhibition is -7.4% (inactive).

With `CN(C)c1ccc(NC(=S)c2ccccn2)cc1`, the growth inhibition is 4.71% (inactive).

Consider `O=C1N=C(c2ccccc2)C(c2ccccc2)N1` (stereo not given), for which the growth inhibition was -9.57% (inactive).

As for `C#CCN1C(=O)C(O)(CC(=O)c2ccc(OC)c(OC)c2)c2ccccc21` (stereo not given), the growth inhibition is 2.17% (inactive).

On to `CS(=O)(=O)N(CC(=O)N1CCCCCC1)c1cccc(Br)c1`, for which the growth inhibition was -9.19% (inactive).

On to `CCSc1nc2ccccc2n1CC(=O)N1CCOCC1`, for which the growth inhibition was -4.23% (inactive).

On to `C=C1c2ccc(C)cc2NC(=O)N1c1ccccc1`, for which the growth inhibition is 3.26% (inactive).

In the case of `CCc1cccc(C)c1NC(=O)CCCC(=O)O`, the growth inhibition is -0.24% (inactive).

Turning to `COc1ccc(Oc2ccc(S(=O)(=O)N3CCCCC3)cc2S(=O)(=O)N2CCCCC2)cc1`, the growth inhibition is -4.96% (inactive).

For the molecule `CS(=O)(=O)N(CC(=O)NCc1ccncc1)c1cc(Cl)cc(Cl)c1`, the growth inhibition is -7.62% (inactive).

Regarding `O=C(CNC(=O)c1ccco1)OCc1ccc(Cl)cc1`, the growth inhibition was -3.76% (inactive).

On to `O=C(COc1ccccc1)NCCSc1ccccc1`, for which the growth inhibition is -10.4% (inactive).

Turning to `CS(=O)(=O)N(CC(=O)N1CCN(c2ccccc2F)CC1)c1cc(C(F)(F)F)ccc1Cl`, the growth inhibition was 1.93% (inactive).

`O=C(CCn1nnc2ccccc21)N1CCC(O)(c2cccc(F)c2)CC1`: the growth inhibition was -3.14% (inactive).

On to `COCCNC(=O)NC1(C(F)(F)F)Oc2ccc(Cl)cc2O1` (stereo not given), for which the growth inhibition is -0.985% (inactive).

For the molecule `CCOC(=O)C1CCN(S(=O)(=O)c2cc(Br)cc3c2N(C(=O)C2CC2)CC3)CC1`, the growth inhibition is -12.9% (inactive).

As to `CCC(C)C1C(C#N)=C(N)Oc2n[nH]c(C)c21` (stereo not given), the growth inhibition is -0.17% (inactive).

Regarding `COC(=O)c1ccc2[nH]c(C)c(CN3CCCC3)c(=O)c2c1`, the growth inhibition is -4.34% (inactive).

For `CCn1cc(S(=O)(=O)CC(=O)NC2CCCCC2)c2ccccc21`, the growth inhibition is -9.89% (inactive).

As for `COc1ccccc1CNC(=O)CCS(=O)(=O)c1cccs1`, the growth inhibition was -15.9% (inactive).

Regarding `Cc1ccsc1C(=O)OCC(=O)c1cc2ccccc2o1`, the growth inhibition was -18.1% (inactive).

Turning to `CCn1c(C)c2c(C)nnc(C)c2c1C`, the growth inhibition is -7.03% (inactive).

For the molecule `CCOC(=O)c1ccc(NC(=O)c2cccc(S(=O)(=O)N3CCOCC3)c2)cc1`, the growth inhibition was -9.14% (inactive).

Regarding `CCS(=O)(=O)C(=C(Nc1ccc(OC)cc1)Nc1ccc(OC)cc1)S(=O)(=O)CC`, the growth inhibition is -3.28% (inactive).

As for `c1ccc(CSc2nnc3c(n2)OC(c2ccco2)Nc2ccccc2-3)cc1` (stereo not given), the growth inhibition was -10.6% (inactive).

For `CC(Sc1nc2c(c(=O)n(C)c(=O)n2C)n1Cc1cc2c(cc1Cl)OCO2)C(=O)O` (stereo not given), the growth inhibition was -10.7% (inactive).

On to `CCN(CC)C(=O)c1cn(C)c(=O)c2cc(OC)c(OC)cc12`, for which the growth inhibition is -12.1% (inactive).

Consider `CCc1cc(=O)oc2cc(OCC(=O)OC)c(Cl)cc12`, for which the growth inhibition was -4.85% (inactive).

Regarding `CCOC(=O)N1CCN(C(=O)CN(c2cccc(C(F)(F)F)c2)S(C)(=O)=O)CC1`, the growth inhibition is -9.57% (inactive).

As for `CCN(CC)C(=O)C(C)N(C#N)c1nc(NC(C)C)nc(NC(C)C)n1` (stereo not given), the growth inhibition is -9.32% (inactive).

As for `CCN1CCN(c2cc(C)c3cc(NC(=O)c4ccc5c(c4)OCO5)ccc3n2)CC1`, the growth inhibition was -12.3% (inactive).

For the molecule `CC(c1ccccc1F)n1cc(C(=O)NCCc2ccco2)nn1` (stereo not given), the growth inhibition was -12.9% (inactive).

Source of the values: PubChem BioAssay.
